Experimental data as given in ChEMBL document CHEMBL3797028, “Novel S1P1 receptor agonists - Part 4: Alkylaminomethyl substituted aryl head groups” (Eur J Med Chem, 2016).

What was measured:
[1] = Plasma concentration in Wistar rat at 10 mg/kg administered as single dose through oral gavage after 96 hrs by LC-MS/MS analysis; assay type: ADME, organism-based
Outline: (§1)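 Single oral gavage dose to male Wistar rats in DMSO/7.5% succinylated gelatine (final 5% DMSO). Blood was drawn into EDTA at the lymphocyte-count timepoints. Plasma was prepared at 3000 g for 10 min at 4 °C and analysed by LC-MS/MS after protein precipitation.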

Rattus norvegicus [2] = assay: Change in circulating lymphocyte count in Wistar rat at 3 mg/kg administered as single dose through oral gavage after 6 hrs relative to control; assay type: functional
Outline: (§2)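 Male Wistar rats (RccHan:WIST; n = 6) were given a single oral gavage dose of compound in DMSO plus 7.5% succinylated gelatine (final 5% DMSO). Blood lymphocytes were counted just before dosing and at later timepoints. Percent change was calculated per animal relative to the pre-dose value and compared with a vehicle-treated group, reported as the mean. A ±15% change was treated as baseline, and a reduction of about 60% or more as maximal.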

[3] = Plasma concentration in Wistar rat at 1 mg/kg administered as single dose through oral gavage after 24 hrs by LC-MS/MS analysis; assay type: ADME, organism-based; outline: as §1
[4] = Plasma concentration in Wistar rat at 10 mg/kg administered as single dose through oral gavage after 6 hrs by LC-MS/MS analysis; assay type: ADME, organism-based; outline: as §1
[5] = Apparent intrinsic clearance in Wistar rat liver microsomes at 1 uM after 2.5 to 15 mins by LC-MS/MS analysis in presence of NADPH; assay type: ADME; conditions: read-out: CLH(app)
Outline: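 Compound at 1 uM starting concentration was depleted by 0.5 mg/mL rat liver microsomes in 100 mM sodium phosphate pH 7.4 at 37 °C, with shaking under air. Reactions were started with an NADPH-regenerating system. Samples were taken at 0, 2.5, 5, 10 and 15 min, quenched in ice-cold methanol and analysed by LC-MS/MS. CLint,app came from first-order decay fitting.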

Plasma [6] = assay: Plasma concentration in Wistar rat at 1 mg/kg administered as single dose through oral gavage after 72 hrs by LC-MS/MS analysis; assay type: ADME, organism-based; conditions: in vivo, BLD = below limit of detection; outline: as §1
[7] = Plasma concentration in Wistar rat at 3 mg/kg administered as single dose through oral gavage after 3 hrs by LC-MS/MS analysis; assay type: ADME, organism-based; outline: as §1
Rattus norvegicus [8] = assay: Change in circulating lymphocyte count in Wistar rat at 3 mg/kg administered as single dose through oral gavage after 3 hrs relative to control; assay type: functional; outline: as §2
[9] = Apparent oral clearance in Wistar rat plasma at 1 to 10 mg/kg administered through gavage by LC-MS/MS analysis; assay type: ADME, organism-based
Outline: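 Male Wistar rats received a single oral gavage dose of compound dissolved in DMSO and added to 7.5% succinylated gelatine in water (final 5% DMSO). EDTA plasma was spun at 3000 g for 10 min at 4 °C and analysed by LC-MS/MS after protein precipitation. Oral clearance was estimated from the plasma concentration–time data. In vivo intrinsic clearance used the well-stirred liver model, assuming complete absorption.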

Rattus norvegicus [10] = assay: Change in circulating lymphocyte count in Wistar rat at 10 mg/kg administered as single dose through oral gavage after 24 hrs relative to control; assay type: functional; outline: as §2
Plasma [11] = assay: Plasma concentration in Wistar rat at 3 mg/kg administered as single dose through oral gavage after 72 hrs by LC-MS/MS analysis; assay type: ADME, organism-based; conditions: in vivo, BLD = below limit of detection; outline: as §1
[12] = target: Sphingosine 1-phosphate receptor 1 (Homo sapiens, UniProt P21453); assay: Agonist activity at human recombinant S1PR1 expressed in CHO cell membranes assessed as [35S]GTPgammaS binding preincubated for 30 mins followed by [35S]GTPgammaS addition measured after 1 hr by topcount analysis
Sphingosine 1-phosphate receptor 1, sequence (P21453 whole entry): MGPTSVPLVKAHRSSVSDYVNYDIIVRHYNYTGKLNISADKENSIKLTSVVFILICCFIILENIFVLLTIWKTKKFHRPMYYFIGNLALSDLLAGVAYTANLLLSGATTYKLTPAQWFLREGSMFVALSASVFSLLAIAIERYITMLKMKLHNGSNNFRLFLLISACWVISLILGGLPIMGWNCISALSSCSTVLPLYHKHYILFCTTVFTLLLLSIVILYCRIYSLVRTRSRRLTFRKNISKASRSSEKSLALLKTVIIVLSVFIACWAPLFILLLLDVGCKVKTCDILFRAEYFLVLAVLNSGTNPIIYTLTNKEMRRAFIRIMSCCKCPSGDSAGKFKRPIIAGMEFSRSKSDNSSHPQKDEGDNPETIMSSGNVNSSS

Rattus norvegicus [13] = assay: Reduction in circulating lymphocyte count in po dosed Wistar rat administered through gavage after 3 to 96 hrs; assay type: functional, organism-based; outline: as §2
[14] = Plasma concentration in Wistar rat at 10 mg/kg administered as single dose through oral gavage after 3 hrs by LC-MS/MS analysis; assay type: ADME, organism-based; outline: as §1
[15] = Selectivity ratio of EC50 for human recombinant S1PR3 expressed in CHO cell membranes to EC50 for human recombinant S1PR1 expressed in CHO cell membranes; assay type: cell-based
Outline: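 Compound and membranes are pre-incubated 30 min at rt, then incubated 1 h at rt, filtered and counted. EC50 is the concentration giving 50% of S1P-defined specific binding, as the geometric mean of ≥3 independent duplicate runs. Ratio = EC50 S1PR3/EC50 S1PR1.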

[16] = target: Sphingosine 1-phosphate receptor 5 (Homo sapiens, UniProt Q9H228); assay: Agonist activity at S1PR5 (unknown origin)
Sphingosine 1-phosphate receptor 5, sequence (Q9H228 whole entry): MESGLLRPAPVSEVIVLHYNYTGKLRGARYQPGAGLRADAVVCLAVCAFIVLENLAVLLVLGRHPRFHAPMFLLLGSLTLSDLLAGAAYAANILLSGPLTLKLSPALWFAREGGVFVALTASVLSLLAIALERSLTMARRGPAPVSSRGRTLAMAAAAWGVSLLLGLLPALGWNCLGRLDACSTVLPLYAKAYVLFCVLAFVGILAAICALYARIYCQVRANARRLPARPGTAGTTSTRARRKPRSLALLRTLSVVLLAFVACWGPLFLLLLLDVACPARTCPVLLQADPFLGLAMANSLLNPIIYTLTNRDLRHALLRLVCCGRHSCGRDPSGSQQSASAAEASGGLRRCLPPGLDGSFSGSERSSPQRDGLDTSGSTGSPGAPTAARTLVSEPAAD

[17] = Distribution coefficient, log D between 1-octonol and phosphate buffer at pH 7; assay type: physicochemical; conditions: 1-octanol/phosphate buffer
Outline: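 Partition was between 1-octanol and phosphate buffer at pH 7.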

[18] = target: Sphingosine 1-phosphate receptor 3 (Homo sapiens, UniProt Q99500); assay: Agonist activity at human recombinant S1PR3 expressed in CHO cell membranes assessed as [35S]GTPgammaS binding preincubated for 30 mins followed by [35S]GTPgammaS addition measured after 1 hr by topcount analysis; assay type: functional
Sphingosine 1-phosphate receptor 3, sequence (Q99500 whole entry): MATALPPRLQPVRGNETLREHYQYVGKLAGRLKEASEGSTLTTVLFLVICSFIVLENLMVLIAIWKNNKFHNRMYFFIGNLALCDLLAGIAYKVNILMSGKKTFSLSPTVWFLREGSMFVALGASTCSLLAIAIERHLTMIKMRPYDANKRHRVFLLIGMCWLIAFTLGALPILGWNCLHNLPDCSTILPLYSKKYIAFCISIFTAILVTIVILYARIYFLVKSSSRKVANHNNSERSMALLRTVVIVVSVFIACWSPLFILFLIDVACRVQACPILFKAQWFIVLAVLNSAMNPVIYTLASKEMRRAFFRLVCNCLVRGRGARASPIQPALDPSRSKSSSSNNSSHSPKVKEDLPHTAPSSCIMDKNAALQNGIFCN
Outline: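 Membranes from CHO cells expressing recombinant human S1P1 or S1P3 were used. Buffer was 20 mM Hepes pH 7.4, 100 mM NaCl, 5 mM MgCl2, 0.1% fatty-acid-free BSA, 2.5% DMSO and 50 pM 35S-GTPgammaS. GDP was […] for S1P3. Compound was preincubated 30 min at rt, then incubated 1 h at rt with 35S-GTPgammaS. Bound label was collected by filtration and counted. Specific binding was taken against 10 uM S1P. EC50 was the 50%-of-specific-binding concentration, reported as the geometric mean of at least three independent duplicate runs.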

[19] = target: T1, Sphingosine 1-phosphate receptor 4 (Homo sapiens, UniProt O95977); assay: Agonist activity at S1PR4 (unknown origin)
T1 sequence (O95977 whole entry): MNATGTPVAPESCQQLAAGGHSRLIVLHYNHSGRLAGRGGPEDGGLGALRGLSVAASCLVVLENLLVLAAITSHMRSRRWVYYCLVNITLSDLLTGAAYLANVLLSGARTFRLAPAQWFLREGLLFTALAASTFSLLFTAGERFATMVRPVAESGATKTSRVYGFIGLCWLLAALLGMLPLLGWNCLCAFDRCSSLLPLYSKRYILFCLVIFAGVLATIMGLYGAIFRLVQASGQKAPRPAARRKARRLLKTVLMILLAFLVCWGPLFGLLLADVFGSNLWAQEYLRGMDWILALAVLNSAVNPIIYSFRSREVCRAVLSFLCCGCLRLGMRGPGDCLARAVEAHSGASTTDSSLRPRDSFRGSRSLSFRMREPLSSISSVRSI

[20] = Plasma concentration in Wistar rat at 1 mg/kg administered as single dose through oral gavage after 3 hrs by LC-MS/MS analysis; assay type: ADME, organism-based; outline: as §1
[21] = Plasma concentration in Wistar rat at 3 mg/kg administered as single dose through oral gavage after 24 hrs by LC-MS/MS analysis; assay type: ADME, organism-based; outline: as §1

With CCc1cc(-c2noc(-c3cc(C)c(CN(C)CC(C)C)s3)n2)cc(C)c1OC[C@@H](O)CNC(=O)CO as the compound, how does the concentration at 96 h [1] read?
Its concentration at 96 h is 0.5 ng/mL.

What about the Activity (Rattus norvegicus [2]) of the same compound?
Its Activity is -70%.

What about the concentration at 24 h [3] of the same compound?
The concentration at 24 h was 5.2 ng/mL.

What about the concentration at 6 h [4] of the same compound?
Its concentration at 6 h is 540 ng/mL.

And the microsomal CLint at 1 µM [5]?
The microsomal CLint at 1 µM was 28 µL/min/mg.

What about the Cp (Plasma [6]) of the same compound?
The Cp was “BLD”.

And the concentration at 3 h [7]?
Its concentration at 3 h is 210 ng/mL.

What about the Activity (Rattus norvegicus [8]) of the same compound?
The Activity was -59%.

What about the CL/F [9] of the same compound?
The CL/F was 19 mL/min/kg.

What about the Activity (Rattus norvegicus [10]) of the same compound?
The Activity was -70%.

What about the Cp (Plasma [11]) of the same compound?
Its Cp is “BLD”.

And the EC50 [12]?
Its EC50 is 0.5 nM.

What about the Activity (Rattus norvegicus [13]) of the same compound?
Its Activity is “Dose-dependent effect”.

And the concentration at 3 h [14]?
The concentration at 3 h was 722 ng/mL.

And the Ratio EC50 [15]?
The Ratio EC50 was 290.

And the EC50 [16]?
The EC50 was 753 nM.

What about the logD [17] of the same compound?
Its logD is greater than 4.1.

And the EC50 [18]?
Its EC50 is 145 nM.

What about the EC50 [19] of the same compound?
Its EC50 is greater than 1000 nM.

And the concentration at 3 h [20]?
Its concentration at 3 h is 67 ng/mL.

And the concentration at 24 h [21]?
Its concentration at 24 h is 25 ng/mL.
